Source: PubChem (The Scripps Research Institute Molecular Screening Center)
Compounds with a hit are over-represented: about 1.6% of the library has one in this group of screens.
sPLA2-III inh: Blocks human group III sPLA2 activity; 370,000 compounds, 0.56% hits; inhibition, % at 12.2 µM; AID 743126; Q9NZ20; QFRET BODIPY PC-A2 liposome hydrolysis, fluorescence;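 active means inhibition above mean plus 3 SD of compounds lying within the high and low control bounds, cut at about 19% in these data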;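 further: 0% = median of test compound wells and 100% = no enzyme DMSO wells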
proCasp7 act: counter-screen for procaspase-3 activators: activators of human procaspase-7; P55210; recombinant procaspase-7, Ac-DEVD-pNA absorbance 405 nm; D23A/D198A/D206A triple mutant, cannot self-cleave; scale: DMSO 0, 5 µM enzyme 100; activation, % at 8.5 µM; 330,000 compounds, 0.093% hits; AID 463210;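 active means percent activation above the screen-wide mean plus 3 SD, cut at about 25% in these data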
Target sequence (P55210 whole entry D23A/D198A/D206A): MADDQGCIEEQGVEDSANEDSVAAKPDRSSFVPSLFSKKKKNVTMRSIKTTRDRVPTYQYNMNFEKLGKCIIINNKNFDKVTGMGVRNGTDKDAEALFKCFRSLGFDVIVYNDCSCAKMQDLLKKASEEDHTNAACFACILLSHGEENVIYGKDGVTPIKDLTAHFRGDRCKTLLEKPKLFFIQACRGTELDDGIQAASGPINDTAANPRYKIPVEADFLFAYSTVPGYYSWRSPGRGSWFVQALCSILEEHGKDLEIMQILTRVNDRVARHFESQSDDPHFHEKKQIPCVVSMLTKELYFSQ
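Replicates: singlicate. Assay system: Procaspase-7 triple mutant (PC-7 D3A). Signal: 405 nm absorbance of p-nitroaniline. Times: 1 h preincubation, 2 h reaction. Buffer or medium: Zinc-free HEPES pH 7.4 with 300 mM NaCl, 0.01% Triton X-100. Also added: DEVD-pNA substrate. Benchmarks: DMSO wells as 0%, DMSO with 5 µM added PC-7 as 100%.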
procasp3 activ: procaspase-3 (human) activation. AID 463141. 330,000 compounds, 0.11% hits. activation, % at 8.5 µM. P42574. recombinant procaspase-3 D3A, Ac-DEVD-pNA absorbance 405 nm;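 active means activation above the mean of all tested compounds plus 3 SD, cut at about 21% in these data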;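 further: 0% = DMSO alone and 100% = DMSO wells spiked with extra 5 µM PC-3 D3A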
Target sequence (P42574 whole entry D9A/D28A/D175A): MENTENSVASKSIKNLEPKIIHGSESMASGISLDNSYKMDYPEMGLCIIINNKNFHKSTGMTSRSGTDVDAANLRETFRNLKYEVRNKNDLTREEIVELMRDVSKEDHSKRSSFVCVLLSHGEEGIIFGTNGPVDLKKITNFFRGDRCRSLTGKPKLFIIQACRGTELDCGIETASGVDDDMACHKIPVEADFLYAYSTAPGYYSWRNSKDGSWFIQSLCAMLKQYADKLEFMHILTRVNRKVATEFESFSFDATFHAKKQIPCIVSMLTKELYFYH
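Assay system – Procaspase-3 D3A mutant, all three cleavage aspartates alanine · Controls – DMSO-only low control, 5 µM PC-3 D3A high control · Schedule – 1 h compound preincubation, 2 h substrate hydrolysis at 25 °C · Signal – 405 nm absorbance of p-nitroaniline, reads at 0 and 120 min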
PLC-beta3 inh: blocks human PLC-beta3 enzyme activity. Purified PLC-beta3, fluorogenic substrate, fluorescence. inhibition, % at 12.2 µM. 370,000 compounds, 0.18% hits;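 further: 0% = median of compound wells on plate and 100% = full blocker control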
PLC-gamma1 inh: PLC-gamma1 (human) inhibition, primary screen. AID 720700. purified PLC-gamma1, fluorogenic substrate, fluorescence. 370,000 compounds, 0.84% hits. inhibition, % at 12.2 µM; in the data active means inhibition above about 9.5%
PLCgamma1 ctr: inhibits human PLC-gamma1 in PLC-beta3 counter-screen | shares compounds with PLC-gamma1 inh | purified PLC-gamma1, fluorogenic substrate, fluorescence | inhibition, % at 12.3 µM | 3,300 compounds, 3.1% hits | AID 743258; in the data active means inhibition above about 9.5%
PLCbeta3 conf: human PLC-beta3 inhibition, confirmation. shares compounds with PLC-gamma1 inh. 3,300 compounds, 1% hits. inhibition, % at 12.3 µM. purified PLC-beta3, fluorogenic substrate fluorescence
* hit, by the source's call. Unless noted, no stated cut-off is given here; in the data, active means inhibition above about 11%; inactive means the rest.

CSc1nc2c(c(=O)[nH]1)CCCC2 was read as sPLA2-III inh -4, proCasp7 act -3, procasp3 activ 7, PLC-beta3 inh 0 and PLC-gamma1 inh -2.
Screening Cc1ccc(CNCC(O)(c2ccccc2)c2ccccc2)cc1 returned sPLA2-III inh -5, proCasp7 act -2, procasp3 activ 6, PLC-beta3 inh 1, PLC-gamma1 inh 10*, PLCgamma1 ctr 2 and PLCbeta3 conf 1.
`Cc1ccc(S(=O)(=O)NCC(=O)OC(C)C(=O)NCc2ccc3c(c2)OCO3)cc1` (stereo unspecified) gave sPLA2-III inh 8, PLC-beta3 inh -3 and PLC-gamma1 inh 4.
For COC(=O)[C@H]1C[C@@]2(C)c3ccccc3N(S(=O)(=O)c3ccccc3)[C@H]2N1 the results were sPLA2-III inh -1, PLC-beta3 inh 3 and PLC-gamma1 inh -1.
Screening O=C(O)c1ccc(NC2(C(=O)O)CCCC2)cc1 returned sPLA2-III inh -1, PLC-beta3 inh 4 and PLC-gamma1 inh -2.
Screening Fc1ccc(CSc2ncnc3c2oc2ccccc23)cc1 returned sPLA2-III inh 0, proCasp7 act -9, procasp3 activ -2, PLC-beta3 inh 4, PLC-gamma1 inh 10*, PLCgamma1 ctr -6 and PLCbeta3 conf -5.
Fc1ccccc1N1CCN(CC2CC3C=CC2C3)CC1 (stereo unspecified) was read as sPLA2-III inh 3, proCasp7 act 1, procasp3 activ 4, PLC-beta3 inh 11*, PLC-gamma1 inh 12*, PLCgamma1 ctr -3 and PLCbeta3 conf 0.
O=C(Nc1ccncc1)c1ccc2c(c1)C(=O)N(CC1CCCO1)C2=O (stereo unspecified) was read as sPLA2-III inh -1, proCasp7 act 5, procasp3 activ 0, PLC-beta3 inh 5, PLC-gamma1 inh 11*, PLCgamma1 ctr -3 and PLCbeta3 conf 1.
Cc1ccc(C(=O)N(C)CC(=O)Nc2cccc(C)c2C)o1 was read as sPLA2-III inh -3, proCasp7 act -2, procasp3 activ 2, PLC-beta3 inh -3 and PLC-gamma1 inh -1.
Screening Cc1cc(-n2c(C)cc(C(=O)CSc3nnc4sc5ccccc5n34)c2C)no1 returned sPLA2-III inh 10, proCasp7 act 7, procasp3 activ -4, PLC-beta3 inh 11*, PLC-gamma1 inh 4, PLCgamma1 ctr -5 and PLCbeta3 conf -3.
For COc1cc2[nH]c(=O)n(CCCCCC(=O)NC3CCCC3)c(=O)c2cc1OC the results were sPLA2-III inh 16, proCasp7 act -1, procasp3 activ 0, PLC-beta3 inh -5, PLC-gamma1 inh 10*, PLCgamma1 ctr 0 and PLCbeta3 conf -6.
Screening O=C(O)c1[nH]c2ccccc2c1C(c1ccccc1)c1c(C(=O)O)[nH]c2ccccc12 returned sPLA2-III inh -127, proCasp7 act 2, procasp3 activ 0, PLC-beta3 inh -6 and PLC-gamma1 inh 4.
For CCCNC(=O)c1c(N)n(-c2ccc3c(c2)OCO3)c2nc3ccccc3nc12 the results were sPLA2-III inh 0, proCasp7 act 5, procasp3 activ 4, PLC-beta3 inh -9 and PLC-gamma1 inh -11.
For O=C1c2cc(CO)cc(O)c2C(=O)c2c(O[C@@H]3OC(CO)[C@@H](O)[C@@H](O)[C@@H]3O)cccc21 (stereo partly specified) the results were sPLA2-III inh -1, proCasp7 act -1, procasp3 activ 5, PLC-beta3 inh -8 and PLC-gamma1 inh -4.
For C#CCN1CC(N2CCN(CCO)CC2)CS1(=O)=O (stereo unspecified) the results were sPLA2-III inh 6, PLC-beta3 inh 0 and PLC-gamma1 inh 1.
For CC1(C)Cc2nc(Cl)c(C(N)=O)cc2CO1 the results were sPLA2-III inh 6, proCasp7 act 9, procasp3 activ 3, PLC-beta3 inh -1, PLC-gamma1 inh 10*, PLCgamma1 ctr -3 and PLCbeta3 conf 1.
OCC[C@@H]1C[C@H](O)[C@@H](O)[C@]2(CCCCO2)O1 was read as sPLA2-III inh 8, proCasp7 act 5, procasp3 activ -4, PLC-beta3 inh 0 and PLC-gamma1 inh 1.
Screening Cc1ccc(OCC(=O)Nc2cccc(O)c2)cc1C returned sPLA2-III inh -14, proCasp7 act -2, procasp3 activ 8, PLC-beta3 inh -36 and PLC-gamma1 inh 2.
For CCCN1CCC(=O)N(CCSc2ccccc2)CC1 the results were sPLA2-III inh -4, proCasp7 act 5, procasp3 activ 0, PLC-beta3 inh 2 and PLC-gamma1 inh 2.
C[C@H](NC(=O)c1ccc(Br)cc1)C(=O)NCc1ccc(S(N)(=O)=O)cc1 was read as sPLA2-III inh 5, proCasp7 act -6, procasp3 activ 0, PLC-beta3 inh 6, PLC-gamma1 inh 9.6*, PLCgamma1 ctr -2 and PLCbeta3 conf -3.
O=C(COC(=O)c1cnccn1)c1ccccc1 was read as sPLA2-III inh 12, PLC-beta3 inh 12*, PLC-gamma1 inh -1, PLCgamma1 ctr -4 and PLCbeta3 conf 0.
CCOC(=O)C1=C(C)N(CCCC(=O)O)C(=O)NC1c1ccccc1OS(=O)(=O)c1ccc([N+](=O)[O-])cc1 (stereo unspecified) was read as sPLA2-III inh 10, proCasp7 act -7, procasp3 activ 1, PLC-beta3 inh 8, PLC-gamma1 inh 12*, PLCgamma1 ctr 7 and PLCbeta3 conf 0.
`COc1ccc(NC(=S)NNC(=O)c2ccccc2OC(F)F)cc1` gave sPLA2-III inh 18, proCasp7 act -5, procasp3 activ 4, PLC-beta3 inh -8 and PLC-gamma1 inh -4.
Screening CCCCCCC(=O)Nc1ccc(Br)cn1 returned sPLA2-III inh -2, proCasp7 act 16, procasp3 activ -1, PLC-beta3 inh -1 and PLC-gamma1 inh 3.
For Cc1ccc(NC(=O)c2nn(C34CC5CC(CC(C5)C3)C4)cc2[N+](=O)[O-])cc1 the results were sPLA2-III inh -6, proCasp7 act 10, procasp3 activ 1, PLC-beta3 inh 14*, PLC-gamma1 inh 12*, PLCgamma1 ctr 7 and PLCbeta3 conf 11*.
For Cc1cc(C)cc(N(CC(=O)NC2CCCC2)C(=O)CNC(=O)c2cccs2)c1 the results were sPLA2-III inh -2, proCasp7 act 7, procasp3 activ 13, PLC-beta3 inh -7 and PLC-gamma1 inh 0.
For NC(=O)COC(=O)CCCc1nc2ccccc2s1 the results were sPLA2-III inh 4, proCasp7 act 0, procasp3 activ 3, PLC-beta3 inh 11*, PLC-gamma1 inh 12*, PLCgamma1 ctr -8 and PLCbeta3 conf -4.
COc1cc(OC)cc(C(=O)NC(=S)N2CCCCC2c2cccnc2)c1 (stereo unspecified) was read as sPLA2-III inh 9, proCasp7 act -17, procasp3 activ -3, PLC-beta3 inh 1 and PLC-gamma1 inh -2.
